Reference: ChEMBL document CHEMBL4480426, “Novel multi-target directed ligands based on annelated xanthine scaffold with aromatic substituents acting on adenosine receptor and monoamine oxidase B. Synthesis, in vitro and in silico studies” (Bioorg Med Chem, 2019)

Legend:
[1] = target: T1, Amine oxidase [flavin-containing] B (Homo sapiens, UniProt P27338); experiment: Inhibition of recombinant human MAOB expressed in baculovirus infected BTI insect cells using p-tyramine as substrate preincubated for 30 mins followed by substrate addition and measured over 45 mins by horseradish peroxidase-Amplex Red-coupled fluorometric assay
T1 sequence (P27338 whole entry): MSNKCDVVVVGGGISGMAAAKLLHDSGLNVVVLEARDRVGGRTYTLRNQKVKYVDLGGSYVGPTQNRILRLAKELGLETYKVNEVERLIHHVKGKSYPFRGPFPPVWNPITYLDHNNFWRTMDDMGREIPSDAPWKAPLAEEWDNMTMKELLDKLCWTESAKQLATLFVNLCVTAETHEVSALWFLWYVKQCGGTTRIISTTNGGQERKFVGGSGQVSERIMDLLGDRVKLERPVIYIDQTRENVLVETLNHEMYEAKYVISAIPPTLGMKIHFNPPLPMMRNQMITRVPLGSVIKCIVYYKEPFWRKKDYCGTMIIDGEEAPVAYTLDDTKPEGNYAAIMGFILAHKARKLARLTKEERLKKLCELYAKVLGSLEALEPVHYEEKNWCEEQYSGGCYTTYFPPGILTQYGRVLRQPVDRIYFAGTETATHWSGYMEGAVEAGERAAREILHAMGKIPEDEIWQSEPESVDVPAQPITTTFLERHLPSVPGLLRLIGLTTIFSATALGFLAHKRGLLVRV
How it was run: (§1)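 Human recombinant MAO-A or MAO-B enzyme. Activity detected fluorometrically with the Amplex Red monoamine oxidase assay.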

[2] = target: Adenosine receptor A2a (Homo sapiens, UniProt P29274); experiment: Displacement of [3H]MSX2 from recombinant human adenosine A2a receptor expressed in HEK293 cells; type: cell-based
Sequence of Adenosine receptor A2a (P29274 whole entry): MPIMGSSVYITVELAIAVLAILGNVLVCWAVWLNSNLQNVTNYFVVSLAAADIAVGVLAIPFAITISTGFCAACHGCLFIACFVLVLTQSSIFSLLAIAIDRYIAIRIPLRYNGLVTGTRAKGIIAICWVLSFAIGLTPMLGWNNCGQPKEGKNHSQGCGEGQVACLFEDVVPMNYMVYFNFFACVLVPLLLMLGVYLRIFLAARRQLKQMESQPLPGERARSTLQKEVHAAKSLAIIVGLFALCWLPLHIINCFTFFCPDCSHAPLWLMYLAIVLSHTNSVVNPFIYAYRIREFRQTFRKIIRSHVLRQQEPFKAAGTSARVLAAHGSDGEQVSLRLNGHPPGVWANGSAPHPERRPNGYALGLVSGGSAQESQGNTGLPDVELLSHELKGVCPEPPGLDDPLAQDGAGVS

[3] = target: T2, Adenosine receptor A1 (Rattus norvegicus, UniProt P25099); experiment: Displacement of [3H]CCPA from adenosine A1 receptor in rat brain cortical membranes; type: cell membranes
T2 sequence (P25099 whole entry): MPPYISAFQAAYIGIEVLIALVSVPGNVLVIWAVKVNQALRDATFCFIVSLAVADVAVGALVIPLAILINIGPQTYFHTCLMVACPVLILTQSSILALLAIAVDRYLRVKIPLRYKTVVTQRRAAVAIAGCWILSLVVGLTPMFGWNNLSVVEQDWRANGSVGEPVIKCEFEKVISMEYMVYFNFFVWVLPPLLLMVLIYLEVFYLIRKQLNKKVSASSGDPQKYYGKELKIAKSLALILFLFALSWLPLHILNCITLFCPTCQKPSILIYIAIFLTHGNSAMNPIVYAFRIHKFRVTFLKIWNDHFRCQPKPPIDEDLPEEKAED

[4] = target: T3, Amine oxidase [flavin-containing] A (Homo sapiens, UniProt P21397); experiment: Inhibition of recombinant human MAOA expressed in baculovirus infected BTI insect cells using p-tyramine as substrate preincubated for 30 mins followed by substrate addition and measured over 45 mins by horseradish peroxidase-Amplex Red-coupled fluorometric assay; how it was run: as §1
T3 sequence (P21397 whole entry): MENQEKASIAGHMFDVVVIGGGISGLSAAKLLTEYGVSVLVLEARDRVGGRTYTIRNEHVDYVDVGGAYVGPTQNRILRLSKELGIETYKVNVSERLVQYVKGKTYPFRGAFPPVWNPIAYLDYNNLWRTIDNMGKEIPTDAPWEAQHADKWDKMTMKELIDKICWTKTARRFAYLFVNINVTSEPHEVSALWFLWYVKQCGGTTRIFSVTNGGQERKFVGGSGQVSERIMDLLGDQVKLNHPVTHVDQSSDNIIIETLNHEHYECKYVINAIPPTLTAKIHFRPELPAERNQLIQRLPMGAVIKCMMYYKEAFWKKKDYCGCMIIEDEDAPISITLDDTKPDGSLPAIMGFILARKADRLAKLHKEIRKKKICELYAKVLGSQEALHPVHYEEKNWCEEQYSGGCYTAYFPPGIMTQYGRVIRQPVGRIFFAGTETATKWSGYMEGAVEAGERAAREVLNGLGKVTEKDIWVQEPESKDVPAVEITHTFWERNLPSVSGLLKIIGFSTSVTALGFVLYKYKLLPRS

[5] = tested on: HepG2; experiment: Hepatotoxicity against human HepG2 cells assessed as reduction in cell viability at 100 uM measured after 72 hrs by CellTiter96 Aqueous non-radioactive cell proliferation assay; type: toxicity, cell-based; conditions: hepg2, 72 h
How it was run: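 HepG2 cells seeded at 1.5×10^4 cells/well in MEM with 4.5 g/L glucose and 10% FBS, grown 24 h at 37 °C, 5% CO2. Compounds diluted in the same medium and applied for 72 h. CellTiter 96 AQueous reagent then added for 2 h, absorbance read at 490 nm. One-way ANOVA with Bonferroni post test.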

[6] = target: T4, Adenosine receptor A3 (Homo sapiens, UniProt P0DMS8); experiment: Displacement of [3H]PSB11 from recombinant human adenosine A3 receptor expressed in CHO cells; type: cell-based
T4 sequence (P0DMS8 whole entry): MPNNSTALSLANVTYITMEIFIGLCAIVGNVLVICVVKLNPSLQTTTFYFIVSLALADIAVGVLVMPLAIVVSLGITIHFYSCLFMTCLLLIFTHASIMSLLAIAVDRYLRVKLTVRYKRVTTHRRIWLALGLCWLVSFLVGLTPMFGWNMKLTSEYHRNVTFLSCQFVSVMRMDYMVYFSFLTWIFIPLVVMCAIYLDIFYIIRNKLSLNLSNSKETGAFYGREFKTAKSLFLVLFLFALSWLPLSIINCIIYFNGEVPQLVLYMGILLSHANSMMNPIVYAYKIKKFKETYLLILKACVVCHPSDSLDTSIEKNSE

[7] = target: T5, Adenosine receptor A2b (Homo sapiens, UniProt P29275); experiment: Displacement of [3H]PSB603 from recombinant human adenosine A2b receptor expressed in HEK293 cells; type: cell-based
T5 sequence (P29275 whole entry): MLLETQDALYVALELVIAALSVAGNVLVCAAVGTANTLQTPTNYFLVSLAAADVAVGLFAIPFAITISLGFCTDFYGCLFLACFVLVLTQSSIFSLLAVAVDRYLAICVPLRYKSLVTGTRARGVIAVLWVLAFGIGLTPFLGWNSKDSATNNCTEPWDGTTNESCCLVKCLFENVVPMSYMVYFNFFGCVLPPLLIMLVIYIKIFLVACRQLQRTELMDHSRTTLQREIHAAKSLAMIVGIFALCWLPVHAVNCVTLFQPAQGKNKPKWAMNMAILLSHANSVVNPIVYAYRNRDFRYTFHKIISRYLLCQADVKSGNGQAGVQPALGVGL

[8] = target: T3, Amine oxidase [flavin-containing] A; experiment: Inhibition of recombinant human MAOA expressed in baculovirus infected BTI insect cells at 1 to 100 uM using p-tyramine as substrate preincubated for 30 mins followed by substrate addition and measured over 45 mins by horseradish peroxidase-Amplex Red-coupled fluorometric assay relative to control; conditions: 0.75 h; how it was run: as §1
[9] = tested on: Brain; experiment: Antioxidant activity in rat brain homogenate assessed as inhibition of FeCl2/ascorbic acid-induced lipid peroxidation by measuring reduction in TBARS level at 1000 uM preincubated for 5 mins followed by FeCl2/ascorbic acid addition and measured after 30 mins relative to control; type: functional, tissue-based; parameters: scale not given: the % may be the effect or the level left
How it was run: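 Rat brain homogenate in 0.9% saline, 10 mg tissue/ml, preincubated 5 min at 37 °C with compound or vehicle. Peroxidation started with 0.5 mM FeCl2 plus 2 mM ascorbic acid (added-solution concentrations). After 30 min, stopped with 0.2% BHT. Thiobarbituric acid reagent added, heated 15 min in boiling water, TBARS extracted into n-butanol and read at 532 nm. Carvedilol as reference.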

[10] = Antioxidant activity assessed as increase in total ferric ion reducing activity at 1000 uM using FeCl3.6H2O and TPTZ incubated for 10 mins under dark condition by FRAP assay relative to control; type: functional; parameters: scale not given: the % may be the effect or the level left
How it was run: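 FRAP reagent made by mixing 10 parts 300 mM acetate buffer pH 3.6, 1 part 10 mM TPTZ in 40 mM HCl and 1 part 20 mM FeCl3·6H2O. Reagent mixed with compound solution, 10 min at room temperature in the dark. Ferrous-TPTZ complex read at 593 nm. Result is absorbance increase versus solvent sample. FeSO4·7H2O standard curve, 37.5–1200 μM.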

[11] = target: Adenosine receptor A1 (Rattus norvegicus) (UniProt P25099); experiment: Displacement of [3H]CCPA from rat adenosine A1 receptor

Compound	IC50 [1]	Ki [2]	Ki [3]	IC50 [4]	Activity [5]	Ki [6]	Ki [7]	inhibition (INH) [8]	Activity [9]	Activity [10]	Ki [11]
Cn1c(=O)c2c(nc3n2CCCN3Cc2c(F)cccc2Cl)n(C)c1=O	570 nM	189 nM	1550 nM	> 100000 nM	Toxic	> 1000 nM	> 1000 nM	10%	–	–	–
Cn1c(=O)c2c(nc3n2CCCN3Cc2ccccc2Br)n(C)c1=O	150 nM	1610 nM	2320 nM	> 1000 nM	Toxic	> 1000 nM	> 1000 nM	1%	29.5%	3.4%	–
COc1ccccc1OCCNCC(O)COc1cccc2[nH]c3ccccc3c12 (stereo not given)	–	–	–	–	–	–	–	–	44.8%	–	–
Cn1c(=O)c2c(nc3n2CCCN3Cc2cccc(Cl)c2)n(C)c1=O	–	–	–	–	–	–	–	–	–	–	802 to 1120 nM
